Experimental data collected from several papers.
Protocols differ between the studies behind these lines.
Target: Protein kinase C epsilon type (PRKCE, Homo sapiens, UniProt Q02156)
Sequence (Q02156 1-737, as in one of the studies): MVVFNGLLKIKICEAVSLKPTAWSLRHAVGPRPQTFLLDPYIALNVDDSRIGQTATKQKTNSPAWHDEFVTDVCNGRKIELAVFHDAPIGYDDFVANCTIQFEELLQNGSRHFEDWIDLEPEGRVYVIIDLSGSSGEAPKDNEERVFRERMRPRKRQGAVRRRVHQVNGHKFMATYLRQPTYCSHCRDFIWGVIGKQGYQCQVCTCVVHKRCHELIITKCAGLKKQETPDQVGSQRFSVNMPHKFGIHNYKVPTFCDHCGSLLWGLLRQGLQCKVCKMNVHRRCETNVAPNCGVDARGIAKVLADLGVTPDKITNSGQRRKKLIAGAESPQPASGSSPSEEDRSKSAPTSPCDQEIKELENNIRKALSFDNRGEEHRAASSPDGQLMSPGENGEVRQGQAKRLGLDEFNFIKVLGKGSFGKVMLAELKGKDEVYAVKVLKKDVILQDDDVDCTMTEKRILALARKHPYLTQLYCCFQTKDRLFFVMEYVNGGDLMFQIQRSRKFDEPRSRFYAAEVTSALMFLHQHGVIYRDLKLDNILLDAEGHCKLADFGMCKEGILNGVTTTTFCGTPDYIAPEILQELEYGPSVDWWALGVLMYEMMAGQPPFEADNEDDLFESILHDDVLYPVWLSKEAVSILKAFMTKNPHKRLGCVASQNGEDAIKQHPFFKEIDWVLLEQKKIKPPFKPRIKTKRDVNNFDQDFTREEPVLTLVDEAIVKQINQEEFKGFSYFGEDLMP

SMILES	effect on	action	technique	concentration	measurement	result
Cc1nc(Cc2cccc(C(F)(F)F)c2)sc1-c1ccc(C(N)=O)nc1	cell-free assay	–	competition with immobilised ligand	1 µM	remaining binding	100%
COc1cc2ncnc(Nc3ccc(Oc4ccccc4)c(C)c3C)c2cc1OC	enzyme activity	inhibitor	–	1 µM	inhibition	-5%
Cc1cc(NC(=O)c2cccc3cc(-c4cccc5[nH]nc(N)c45)ccc23)ccc1F	enzyme activity	inhibitor	–	0.1 µM	activity vs control	84%
CCCOc1ccc(OC)c(F)c1C(=O)c1ccc(C(=O)N[C@@H]2CNC[C@H]2NC(=O)c2ccc3[nH]ncc3c2)cc1	enzyme activity	inhibitor	–	10 µM	remaining activity	67%
Cc1ccc(Nc2nccc(N(C)c3ccc4c(C)n(C)nc4c3)n2)cc1S(N)(=O)=O	enzyme activity	inhibitor	–	10 µM	inhibition	12%
CC/C(=N\NC(=O)NCc1cccc(O)c1)c1ccc(O)c(C)c1O	enzyme activity	inhibitor	–	0.1 µM	inhibition	19.6%
Nc1ncnc2occ(-c3ccc(NC(=O)Nc4cc(C(F)(F)F)ccc4F)cc3)c12	cell-free assay	–	–	20 µM	remaining signal	50%
CCCCN(CCCC)C(=O)CN1C[C@@H](c2cc(OC)c3c(c2)OCO3)[C@H](C(=O)O)[C@H]1CC(C)(C)CCC	cell-free assay	–	competition with immobilised ligand	1 µM	remaining binding	100%
CS(=O)(=O)Nc1cccc(-c2csc(NC(=O)CSc3nc4nccnc4c(=O)n3CCc3ccccc3)n2)c1	enzyme activity	inhibitor	–	10 µM	inhibition	-9%
Cc1nc(N2CC[C@@H](O)C2)ncc1-c1cc(C(F)(F)F)cc2[nH]ncc12	cell-free assay	–	competition with immobilised ligand	1 µM	remaining binding	88%
CCN(CC)c1ccc(C2=NNC(=O)CC2C)cc1[N+](=O)[O-] (centres unmarked)	enzyme activity	inhibitor	–	10 µM	remaining activity	95%
Nc1nc(Nc2ccc(S(N)(=O)=O)cc2)nn1C(=O)c1c(F)cccc1F	cell-free assay	–	–	0.5 µM	remaining signal	97.2%
CNC(=O)Nc1ccc2c(c1)CC[C@@]21OC(=O)N(CC(=O)N(Cc2ccc(F)cc2)[C@@H](C)C(F)(F)F)C1=O	cell-free assay	–	competition with immobilised ligand	1 µM	remaining binding	22%
N#CCCc1ccc2c(c1)-c1[nH]c3ccc([N+](=O)[O-])cc3c1CC(=O)N2	cell-free assay	–	–	0.5 µM	remaining signal	95.4%
CC(C)(C)c1nc2c(s1)c1nc(N)ncc1c1ccc(NS(=O)(=O)c3c(F)cccc3F)c(F)c12	enzyme activity	inhibitor	radiometric	1 µM	remaining activity	133%
COc1ccc2c(c1)O[C@H](c1ccc(OC)c(OC)c1)C[C@@H]2NC(=O)C1(c2ccc3c(c2)OC(F)(F)O3)CC1	cell-free assay	–	competition with immobilised ligand	1 µM	remaining binding	90%
O=C1Nc2ccc(Cl)cc2C1=Cc1cc(Cl)c(O)c(Cl)c1	cell-free assay	–	–	0.5 µM	remaining signal	100%
